The values below come from PMC11516114 (Protein Science : A Publication of the Protein Society, 2024).

Molecules are shown by their SMILES. Read-outs that look alike come from different tables or passages of the source.

Experiment [1] has as its target T1, wild-type HIF-2α PAS-B (Homo sapiens, UniProt Q99814). The note with it: previously measured, ref Key et al. [2009]; cited from earlier work.
The target of experiment [2] is T1, wild-type HIF-2α PAS-B. In words: Isothermal titration calorimetry. Type of experiment: binding. The method in brief: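 Human HIF-2α PAS-B (residues 240–350), expressed with a cleavable His6-Gβ1 tag, purified by Ni2+ affinity, TEV cleavage, a second Ni2+ pass and size exclusion. ITC run at 25°C with protein (250–300 μM) titrated into 20 μM test compound: 25 injections, 250 s spacing, 350 rpm. Protein-into-buffer heats were subtracted.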

T1 sequence (Q99814 240-350): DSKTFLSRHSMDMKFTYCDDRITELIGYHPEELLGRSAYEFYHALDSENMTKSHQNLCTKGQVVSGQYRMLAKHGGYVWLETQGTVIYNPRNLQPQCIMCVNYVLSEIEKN

`O=[N+]([O-])c1cc(C(F)(F)F)ccc1NCc1ccsc1` [THS-017, 2‐nitro‐N‐[(thiophen‐3‐yl)methyl]‐4‐(trifluoromethyl)aniline]: the Kd at wild-type HIF-2α PAS-B [1] is 590 ± 50 nM; at wild-type HIF-2α PAS-B [2], 600 ± 60 nM.

For `O=[N+]([O-])c1cc(C(F)(F)F)ccc1NCc1ccco1` [THS-020, N‐[(furan‐2‐yl)methyl]‐2‐nitro‐4‐(trifluoromethyl)aniline], the Kd is 1500 ± 700 nM at wild-type HIF-2α PAS-B [1] and 1350 ± 110 nM on wild-type HIF-2α PAS-B [2].
